Consider 11 molecules from ChEMBL document CHEMBL1124580, “Opioid agonist and antagonist activities of peripherally selective derivatives of naltrexamine and oxymorphamine” (J Med Chem, 1989).

Experiment [1] concerns Mus musculus. The experiment in a line: Dose required to produce equivalent antagonism of morphine activity after peroral administration of compound. The format is functional. A digest of the protocol:
(§1)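 Mouse tail-flick assay against sc morphine. Antagonist dosed icv, iv or po. Equiactive dose calculated as the dose required to double the morphine ED50, [dose/(DR − 1)]. icv doses were also expressed per kg body weight.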

A short description of experiment [2]: Antagonistic potency,60 min after intracerebro ventricular administration of compound ([…]), in mice (tail flick assay). In kind it is functional. The method, boiled down:
(§2)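 Male Swiss–Webster mice, tail-flick antinociception. Morphine given sc and tested 30 min after injection. Antagonist given icv (0.01 nmol), iv (18.3 μmol/kg) or po (91.7 μmol/kg), timed so both drugs were at peak (antagonist peaks 60, 90 and 120 min).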
In general terms: Thermal pain tests record how soon the animal reacts.

Experiment [3] relates to Mus musculus. The experiment in a line: Dose required to produce equivalent antagonism of morphine activity after intravenous administration of compound. In kind it is functional. A digest of the protocol:
as §1

The nature of experiment [4]: Antagonistic potency, 90 min after intravenous administration of compound (18.3 u mol/kg), in mice (tail flick assay). The format is functional. The method, boiled down: as §2
The test system of experiment [5] is Mus musculus. The experiment in a line: Antagonistic potency, 60 min after intracerebro ventricular administration of compound (0.01n mol), in mice (tail flick assay). To be noted: central, 1 h. The format is functional. A digest of the protocol: as §2
Experiment [6] has as its system Mus musculus. Kind of experiment: Antagonistic potency, 90 min after […] administration of compound (18.3 u mol/kg), in mice (tail flick assay). The format is functional. To be noted: 1.5 h. The method, boiled down:
as §2

The species named for experiment [7] is Cavia porcellus. The experiment in a line: Antagonistic activity against morphine in guinea pig ileal longitudinal muscle(GPI) preparation; Agonism was too strong to test for antagonism. In kind it is functional. To be noted: Muscle tissue, filed as agonist. A digest of the protocol:
(§3)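 Guinea pig ileal longitudinal muscle, electrically stimulated twitch. Antagonism measured against morphine. Ke = [antagonist]/(IC50 ratio − 1); the IC50 ratio is morphine IC50 with antagonist over its control IC50 in the same preparation. Values are means ± SE, with number of experiments.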

Experiment [8] relates to Mus musculus. Kind of experiment: Peak effect of agonistic potency 10 min after intracerebro ventricular administration, in mice (acetic acid writhing assay). In kind it is functional. The method, boiled down:
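Mouse acetic acid writhing assay. Compound given icv or po. […] Expressed as nmol/mouse (icv) or […] (po).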

Experiment [9] has as its system Mus musculus. Kind of experiment: Antagonistic potency, 120 min after […] administration of compound (91.7u mol/kg), in mice (tail flick assay). The format is functional. To be noted: 2 h. The method, boiled down: as §2
Experiment [10] in a line: Antagonistic potency, 120 min after […] administration of compound (91.7 u mol/kg), in mice (tail flick assay). In kind it is functional. A digest of the protocol:
as §2

The species named for experiment [11] is Cavia porcellus. The experiment in a line: Maximum percent inhibition of electrically stimulated twitch in guinea pig ileal longitudinal muscle(GPI) preparation. In kind it is functional. To be noted: Muscle tissue. The method, boiled down: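 Guinea pig ileal longitudinal muscle, electrically stimulated. Maximum percent inhibition of the twitch determined at 1 μM. Values are means ± SE, with number of experiments.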

For experiment [12], the target named is T1, Opioid receptors; mu/kappa/delta (Homo sapiens, UniProt P41145+P41143+P35372). Kind of experiment: Opioid receptor agonistic potency in guinea pig ileal longitudinal muscle(GPI) preparation. The format is functional, Cavia porcellus. To be noted: target entry is the homologue from another species. A digest of the protocol:
(§4)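 Guinea pig ileal longitudinal muscle, electrically stimulated twitch. Agonist potency taken as IC50 for twitch inhibition and as potency ratio relative to morphine (morphine = 1). Values are means ± SE, with number of experiments.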

The subject of experiment [13] is Mus musculus. The experiment in a line: Peak antinociceptive potency of compound, 60 min after peroral administration into mice. The format is functional. To be noted: po, 1 h. A digest of the protocol: (§5)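 Male Swiss–Webster mice, tail-flick antinociception. Compounds given icv, iv or po, with ED50 taken at peak effect. Some ED50s were estimated from two dose levels. Where drug was insufficient, an approximate range was based on one dose level.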

The subject of experiment [14] is Mus musculus. Kind of experiment: Peak antinociceptive potency of compound, 40 min after intracerebro ventricular administration into mice. In kind it is functional. A digest of the protocol: as §5
Experiment [15] concerns the target T1, Opioid receptors; mu/kappa/delta. The experiment in a line: (§6) Potency against opioid receptor relative to morphine. The format is functional. To be noted: Cavia porcellus. The method, boiled down: as §4
For experiment [16], the system named is Mus musculus. Kind of experiment: Peak antinociceptive potency of compound, 40 min after intravenous administration into mice. The format is functional. A digest of the protocol:
as §5

The species entered for experiment [17] is Cavia porcellus. Kind of experiment: Antagonistic activity against morphine in guinea pig ileal longitudinal muscle(GPI) preparation. In kind it is functional, Muscle tissue. The method, boiled down: as §3
In experiment [18] the test system is Mus musculus. Kind of experiment: Peak antinociceptive potency of compound, 40 min after intracerebro ventricular administration nto mice. The format is functional. A digest of the protocol: as §5
A short description of experiment [19]: as §6. The format is functional. The method, boiled down: as §4
Experiment [20] deals with Mus musculus. Kind of experiment: Peak antinociceptive potency of compound, 20 min after intracerebro ventricular administration into mice. The format is functional. The method, boiled down:
as §5

Experiment [21] relates to Mus musculus. Kind of experiment: Peak antinociceptive potency of compound, 20 min after intravenous administration into mice. In kind it is functional. A digest of the protocol: as §5

T1 sequence (P35372 whole entry, looked up): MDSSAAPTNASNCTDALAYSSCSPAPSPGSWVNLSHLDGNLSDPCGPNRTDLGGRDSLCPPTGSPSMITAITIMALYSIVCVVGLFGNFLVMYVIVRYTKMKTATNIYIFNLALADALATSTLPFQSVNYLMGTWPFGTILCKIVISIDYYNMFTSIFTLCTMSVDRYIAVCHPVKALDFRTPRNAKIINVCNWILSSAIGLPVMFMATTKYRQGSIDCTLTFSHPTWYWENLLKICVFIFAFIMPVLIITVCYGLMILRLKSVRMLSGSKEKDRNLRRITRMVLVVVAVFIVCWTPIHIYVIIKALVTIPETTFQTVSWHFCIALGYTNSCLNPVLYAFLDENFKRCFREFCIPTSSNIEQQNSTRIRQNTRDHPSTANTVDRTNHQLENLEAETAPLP
T1 sequence (P41143 whole entry, looked up): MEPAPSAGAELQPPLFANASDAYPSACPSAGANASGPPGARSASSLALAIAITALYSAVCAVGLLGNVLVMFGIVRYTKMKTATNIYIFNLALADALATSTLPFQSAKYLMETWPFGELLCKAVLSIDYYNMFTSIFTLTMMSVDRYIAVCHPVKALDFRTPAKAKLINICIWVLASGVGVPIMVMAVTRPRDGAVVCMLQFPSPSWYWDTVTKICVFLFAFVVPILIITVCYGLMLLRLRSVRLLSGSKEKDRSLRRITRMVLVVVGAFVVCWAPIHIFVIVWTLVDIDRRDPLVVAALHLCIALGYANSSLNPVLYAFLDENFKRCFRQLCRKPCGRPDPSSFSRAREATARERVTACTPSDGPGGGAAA
T1 sequence (P41145 whole entry, looked up): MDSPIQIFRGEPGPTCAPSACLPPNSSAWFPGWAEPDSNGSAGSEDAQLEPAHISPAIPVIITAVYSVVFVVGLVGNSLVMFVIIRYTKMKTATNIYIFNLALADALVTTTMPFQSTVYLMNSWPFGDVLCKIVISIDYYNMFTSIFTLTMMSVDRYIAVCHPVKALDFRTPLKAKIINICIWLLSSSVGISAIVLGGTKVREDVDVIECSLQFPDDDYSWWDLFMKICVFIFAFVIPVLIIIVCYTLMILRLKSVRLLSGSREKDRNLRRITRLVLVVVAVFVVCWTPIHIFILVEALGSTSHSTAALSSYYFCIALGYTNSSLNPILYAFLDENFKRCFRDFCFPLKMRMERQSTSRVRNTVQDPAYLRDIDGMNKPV

A word on the IC50: it is the concentration that inhibits the measured activity by half. Low values mean greater potency in that assay, high ones weaker potency in that assay. Regarding `NC(CC(=O)O)C(=O)NC1CC[C@@]2(O)[C@H]3Cc4ccc(O)c5c4[C@@]2(CCN3CC2CC2)[C@H]1O5` (some centres not stated), the Dose in experiment [1] was 45.85 µM/kg; in experiment [3] it was 1.63 µM/kg. The Dose ratio in [2] is 4.2; in [4], 12.2; in experiment [10] it was 3. The ED50 was 58 µmol/kg in [5], 168 µmol/kg in experiment [6], 0.024 nM mouse-1 in experiment [8] and 41.4 µmol/kg in experiment [9]. Also, the Ke entry in [7] is on record as “Agonism was too strong to test for antagonism”. The same molecule registered a half-inhibitory concentration (IC50) in [11] of 7.4 nM.

`CN1CC[C@]23c4c5ccc(O)c4O[C@H]2C(NC(=O)COCC(=O)O)CC[C@@]3(O)[C@H]1C5` (some centres not stated): the 50% inhibitory concentration (IC50) in experiment [12] amounted to 27 nM. Moreover, the ED50 was above 25 µmol/kg in experiment [13], 0.25 nM mouse-1 in [14] and below 20 µmol/kg in experiment [16]. In addition, the Ratio in experiment [15] is 3.1.

In experiment [17], `O=C(O)CCC(=O)NC1CC[C@@]2(O)[C@H]3Cc4ccc(O)c5c4[C@@]2(CCN3CC2CC2)[C@H]1O5` (some centres not stated) showed a Ke of 24.8 nM. This molecule also showed an IC50 in experiment [11] of 56 nM.

Regarding `CN1CC[C@]23c4c5ccc(O)c4O[C@H]2C(NC(=O)CCC(=O)O)CC[C@@]3(O)[C@H]1C5` (some centres not stated), the results for the ED50 in experiment [18], in experiment [13] and in experiment [16] were 0.27 nM mouse-1, 30.3 µmol/kg and 9.8 µmol/kg, respectively. In experiment [12], this molecule came in with a 50% inhibitory concentration (IC50) of 144 nM. Besides, the Ratio in experiment [19] worked out at 1.6.

With `O=C(O)COCC(=O)NC1CC[C@@]2(O)[C@H]3Cc4ccc(O)c5c4[C@@]2(CCN3CC2CC2)[C@H]1O5` (some centres not stated), the Ke in experiment [17] worked out at 6.2 nM. This molecule returned an IC50 in experiment [11] of 38 nM.

With `CN1CC[C@]23c4c5ccc(O)c4O[C@H]2C(NC(=O)/C=C\C(=O)O)CC[C@@]3(O)[C@H]1C5` (some centres not stated), in experiment [12], the IC50 came out at 39 nM. The values for the ED50 in [13], in [20] and in [21] were 20 µmol/kg, 0.17 nM mouse-1 and 11 µmol/kg, respectively. Further, in [19], the Ratio was determined as 2.6.

For `CN1CC[C@]23c4c5ccc(O)c4O[C@H]2C(NC(=O)/C=C/C(=O)O)CC[C@@]3(O)[C@H]1C5` (some centres not stated), the half-maximal inhibitory concentration (IC50) in [12] was 130 nM. Besides, in [19], the Ratio was 1.5.

In the case of `O=C(O)CCCC(=O)NC1CC[C@@]2(O)[C@H]3Cc4ccc(O)c5c4[C@@]2(CCN3CC2CC2)[C@H]1O5` (some centres not stated), in [17], the Ke is 28 nM. The molecule also displayed a 50% inhibitory concentration (IC50) in experiment [11] of 41 nM.

`CN1CC[C@]23c4c5ccc(O)c4O[C@H]2C(NC(=O)C(N)CC(=O)O)CC[C@@]3(O)[C@H]1C5` (some centres not stated) came in with a 50% inhibitory concentration (IC50) in [12] of 31 nM. Moreover, in [19], the Ratio worked out at 6.1. The figures for the ED50 in [20] and in experiment [16] were 1110.44 nM mouse-1 and below 20 µmol/kg, respectively.

`O=C(O)/C=C/C(=O)NC1CC[C@@]2(O)[C@H]3Cc4ccc(O)c5c4[C@@]2(CCN3CC2CC2)[C@H]1O5` (some centres not stated): the Ke in experiment [17] is listed as 8.4 nM. In addition, in [11], half-maximal inhibition (IC50) required 6 nM.

In turn, `O=C(O)CNC1CC[C@@]2(O)[C@H]3Cc4ccc(O)c5c4[C@@]2(CCN3CC2CC2)[C@H]1O5` (some centres not stated) came in with a Ke in [17] of 24.4 nM. Further, in experiment [11], the IC50 was 37 nM.
